# MrgX1 allo act: human MrgX1 positive allosteric modulation, primary screen; 0.63% of 310,000 active; B-score at 10 µM; MrgX1-HEK293, Fluo-4 calcium flux, FDSS; stronger effect = higher value; Q96LB2;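 active = plate-corrected calcium response at least 3 library SD above typical, normal starting fluorescence, not activating the receptor alone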;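 note: compound read alongside a low EC10 to EC30 dose of BAM8-22 agonist; peak minus trough fluorescence over baseline measured at the second addition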
# Target sequence (Q96LB2 whole entry, looked up): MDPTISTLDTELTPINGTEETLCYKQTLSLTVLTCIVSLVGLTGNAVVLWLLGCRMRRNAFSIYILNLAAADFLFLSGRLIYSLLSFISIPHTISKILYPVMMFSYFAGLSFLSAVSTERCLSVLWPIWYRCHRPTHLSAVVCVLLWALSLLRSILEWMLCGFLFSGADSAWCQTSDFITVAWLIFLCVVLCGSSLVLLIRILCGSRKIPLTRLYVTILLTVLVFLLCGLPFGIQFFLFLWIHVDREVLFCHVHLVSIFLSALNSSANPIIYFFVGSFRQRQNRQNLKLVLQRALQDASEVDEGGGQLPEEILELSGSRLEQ
# RGS4 inh: human RGS4 inhibition. P49798. HEK293 M3R/RGS4 inducible, Fluo-4 calcium flux; stronger effect = higher value; triggered by carbachol at its EC20. B-score at 10 µM. 0.45% of 310,000 active. AID 463165;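 active = B-score, a plate-corrected calcium signal, over three deviations above library mean, with baseline fluorescence within five deviations of library mean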;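 note: RGS4 expression induced by doxycycline in cells with stable M3 receptor; B-score is computed from the integrated fluorescence ratio over baseline after carbachol; higher B-score means a larger calcium signal and so more RGS4 inhibition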
# Target sequence (P49798 whole entry, looked up): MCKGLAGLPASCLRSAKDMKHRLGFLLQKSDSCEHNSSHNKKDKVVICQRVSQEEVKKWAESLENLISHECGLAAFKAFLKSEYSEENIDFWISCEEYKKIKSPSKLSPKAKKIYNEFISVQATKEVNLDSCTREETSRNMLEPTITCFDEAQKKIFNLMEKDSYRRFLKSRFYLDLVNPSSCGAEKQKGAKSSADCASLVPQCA
# MrgX1 antagonist: antagonists of human MrgX1 receptor. 1.3% of 310,000 active. Q96LB2. MRGX1-HEK293 calcium flux, Fluo-4, BAM8-22 antagonism; stronger effect = lower value. B-score at 10 µM. AID 588676;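 active = calcium-response B-score plate-corrected more than 3 library SD below zero, starting fluorescence within 5 deviations, no agonist response on first addition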;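 note: peak minus trough fluorescence over baseline after final BAM8-22 challenge near maximal dose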
# RGS4 pot: potentiators or activators of RGS4. HEK293 M3R/inducible RGS4, carbachol calcium flux Fluo4; stronger effect = lower value. B-score at 10 µM. 0.92% of 310,000 active;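 active = B-score of the integrated calcium signal more than 4 SD below the library mean, with starting fluorescence not abnormally high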;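 note: negative B-score means reduced calcium response which marks RGS4 activation or potentiation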
#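 Material: M3R-expressing HEK293 line, RGS4 induced by doxycycline | Schedule: Overnight RGS4 induction, 30 min dye load 37 °C, 20 min compound RT | Measured by: Fluo4 fluorescence kinetic imaging of calcium | Read-out: Integrated calcium ratio converted to B score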
# MrgX1 ag: activates human MrgX1 receptor signaling. AID 588627. Q96LB2. MrgX1-HEK293 cells, Fluo-4 calcium fluorescence, agonist mode; stronger effect = higher value. 0.44% of 310,000 active. B-score at 10 µM;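 active = calcium response B-score plate-corrected fluorescence ratio at least 3 library SD, with starting fluorescence B-score inside 5 SD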
#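 times = overnight plating, then 30 min 37 °C plus 30 min room-temperature dye loading | assay system = stable human MrgX1 HEK293 cell line | input = fifteen thousand cells per well | signal = kinetic calcium dye fluorescence, Fluo-4 NW | dosing = compound delivered in addition one of three | read-out = B-scored fluorescence response ratio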
# * hit, by the source's call; i = inactive; . = no result shown. In the library only some 3.5% were active in any assay of this set; here they are far more common.
SMILES,MrgX1 allo act,RGS4 inh,MrgX1 antagonist,RGS4 pot,MrgX1 ag
CCN(CC)CCOC(=O)c1ccc(NC(=O)c2ccc(Cl)c(S(=O)(=O)N3CCCCCC3)c2)cc1,i,i,-6.8*,i,i
COc1ccc2sc(N(CCCN(C)C)C(=O)c3ccc(S(=O)(=O)N4CCCc5ccccc54)cc3)nc2c1,i,i,i,-9.5*,i
CC[n+]1c(/C=C/Nc2ccccc2)oc2ccc(OC)cc21,i,i,-7.4*,i,i
Cc1cccc([N+](=O)[O-])c1NC(=O)CN(Cc1ccccc1)Cc1ccccc1,i,i,i,-8.6*,i
Cc1c(/C=N/NC(=O)c2ccc(O)cc2)c2ccccn2c1C(=O)c1ccc(F)cc1,i,i,i,i,i
CCOC(=O)c1c(N2C(=O)Nc3ccccc3N2O)sc2c1CCCC2,i,i,i,i,37*
CC1(C)CC(=O)c2sc(NC(=O)c3ccco3)nc2C1,i,i,i,i,i
COCc1cc(Sc2c(Cl)cccc2Cl)nc(-c2ccccc2)n1,9.3*,i,i,i,i
COc1ccc(/C=C2/C(=O)ON=C2C)cc1Cl,i,i,i,i,i
Clc1ccc(OCCN2CCOCC2)cc1,i,i,i,i,i
COc1ccc(CCN2C(=O)CSC2=Nc2ccc(C(C)C)cc2)cc1OC,i,i,i,-7.2*,i
O=C(CCSc1ccccc1)NC1CCCCCC1,i,i,i,i,i
CCCCCCCCCCCCOC(=O)C[N+](C)(C)C,i,i,i,-8.9*,i
CCOc1cccc(CNCCO)c1OCc1ccc(Cl)cc1Cl,i,i,i,i,i
COc1ccc(NC(=O)CN2C(=O)/C(=C3\SC(=S)N(C4CCS(=O)(=O)C4)C3=O)c3ccccc32)cc1 (configuration not stated),11*,i,i,i,i
C/C(=N\NC(=O)c1cc(-c2cccc([N+](=O)[O-])c2)n[nH]1)c1ccccc1O,i,i,i,i,i
CCCCN(CC)CCCNC(=O)C1CCN(c2ncnc3c2sc2cccc(F)c23)CC1,i,i,i,-7.1*,i
COc1ccc(Cl)cc1S(=O)(=O)N1CCCC(C(=O)N2CCCC2)C1 (configuration not stated),i,i,i,i,i
COc1ccc2oc(C(=O)OCC(=O)Nc3cc(S(=O)(=O)N4CCOCC4)ccc3OC)c(C)c2c1,i,i,i,i,i
COc1ccc(/C=N/n2cnn(Cc3ccccc3Cl)c2=S)cc1,i,i,i,i,i
O=[N+]([O-])c1ccc(C2=NN(c3ccccc3)C(c3ccco3)C2)cc1 (configuration not stated),.,i,.,-7.2*,.
COc1ccc(CNC(=O)CCCn2nc(C)c3c(C)n(-c4ccccc4)nc3c2=O)cc1,i,i,i,i,i
Fc1ccc(-c2cn(-c3ccccc3)c3[n+]2CCS3)cc1,i,i,i,i,i
CCN(CC)CCSc1nc2ccccc2n1Cc1ccccc1,i,i,i,-9.1*,i
COc1ccc2cc(-c3[nH]ncc3CN3CCCCO3)ccc2c1,i,i,i,i,35*
SMILES,MrgX1 allo act,RGS4 inh,MrgX1 antagonist,RGS4 pot,MrgX1 ag
COc1ccc(/C=C/C(=O)C2C(=O)C=C(C)OC2=O)cc1O (configuration not stated),i,i,-4.7*,i,i
CCOC(=O)C1=NN(C(=O)c2ccc(C)cc2)C(O)(c2ccc(Cl)cc2)C1 (configuration not stated),i,i,i,-9.3*,54*
CC(=O)c1ccccc1Oc1cc(NN2CCCCC2)c([N+](=O)[O-])cc1[N+](=O)[O-],i,i,i,-8.3*,i
Cc1c[n+](CC(=O)c2ccccc2)c(C)cn1,i,i,i,i,i
O=C(CCc1nnc(C2CCCCC2)o1)N1CCN(C2CCCCC2)CC1,i,i,i,i,i
COc1cc2cc(CN(Cc3nnnn3Cc3ccco3)C3CCCCC3)c(=O)[nH]c2cc1OC,i,i,i,i,i
CCOC(=O)c1c(C)n(C)c2ccc(O)c(CN3CCN(C)CC3)c12,i,i,i,i,i
CSC1=N/C(=C\c2ccc(C)cc2)C(=O)S1,16*,i,i,i,i
COc1ccc(/C=N/Nc2cc(C)nc3c(C)cccc23)cc1,i,i,-4.6*,i,i
COc1cc(CNc2ccc(C(=O)O)cc2)cc(Br)c1OCC(=O)NC(C)(C)C,i,i,-5.3*,i,i
CC(=O)c1ccc(N2CCN(S(=O)(=O)c3ccc(-c4cnc(C5CC5)o4)cc3)CC2)cc1,i,i,i,i,i
CCOc1cc(/C=C2/C(=N)N3C(=NC2=O)SN=C3S(C)(=O)=O)ccc1OS(=O)(=O)c1ccccc1,27*,i,i,i,i
CCCCn1c(N)c(N(CC(C)C)C(=O)CSCc2c(C)noc2C)c(=O)[nH]c1=O,i,i,i,i,i
CCCn1c2ccccc2c2nnc(SCCN3CCOCC3)nc21,i,i,i,i,i
N#C/C(=C\c1ccc(N2CCCCC2)o1)C(=O)Nc1cccc(Br)c1,i,i,i,i,53*
O=C(c1ccccc1Br)N1N=C(c2ccccc2)CC1c1ccccc1F (configuration not stated),i,i,i,-8*,i
Clc1ccc(-c2nc(N3CCCCC3)nc3ccccc23)cc1,i,i,i,i,i
CC(C)CC(=O)C1=C(O)C(=O)N(Cc2ccccc2)C1c1ccccc1 (configuration not stated),12*,i,i,i,i
Cc1ccc(C2(C)NC(=O)N(CC(=O)NC(=O)NC(C)(C)C)C2=O)cc1 (configuration not stated),i,i,i,i,i
CCOC(=O)c1ccc(NC(=O)Cn2c(-c3nonc3N)nc3ccccc32)cc1,i,i,i,i,i

# Assay outcomes as filed in PubChem.
